This passage reports inhibition, Activity and IC50 results from ChEMBL document CHEMBL1157487, “Discovery of potent CCR4 antagonists: Synthesis and structure-activity relationship study of 2,4-diaminoquinazolines” (Bioorg Med Chem, 2008).

Assay [1] concerns the target T1, C-C chemokine receptor type 4 (Homo sapiens) (UniProt P51679).
T1 sequence (whole entry): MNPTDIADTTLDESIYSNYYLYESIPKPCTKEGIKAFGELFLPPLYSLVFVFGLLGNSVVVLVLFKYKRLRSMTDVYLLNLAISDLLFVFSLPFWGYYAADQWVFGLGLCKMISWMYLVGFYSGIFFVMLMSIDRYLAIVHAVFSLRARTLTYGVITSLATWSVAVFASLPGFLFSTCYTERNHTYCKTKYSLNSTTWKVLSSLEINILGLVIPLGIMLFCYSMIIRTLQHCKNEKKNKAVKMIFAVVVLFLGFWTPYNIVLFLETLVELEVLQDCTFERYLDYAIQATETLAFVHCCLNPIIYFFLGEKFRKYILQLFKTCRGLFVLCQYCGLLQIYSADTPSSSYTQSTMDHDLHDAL
In words: Antagonist activity at human CCR4 receptor expressed in mouse B300-19 cells at 1 uM by [35S]GTPgammaS binding assay. The class given is functional, cell-based. The procedure, abridged: (§1)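 Membranes from human CCR4-expressing B300-19 cells (1 µg protein/well) with 150 pM [35S]GTPγS, 2 µM GDP, 3 nM MDC (CCL22), WGA SPA beads, test compound in 20 mM Hepes-NaOH pH 7.05, 100 mM NaCl, 5 mM MgCl2, 0.2% BSA; 1.5 h, 25 °C. Percent inhibition against no-compound and no-CCL22 controls. Duplicate, four concentrations, usually two determinations averaged. IC50 by non-linear fitting.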
On the technique in general: GTPγS is a poorly hydrolysed GTP analogue; its binding reports G protein activation.

Assay [2] addresses T1, C-C chemokine receptor type 4 (Homo sapiens). Description: Displacement of [125I]CCl22 from human CCR4 receptor expressed in mouse B300-19 cells at 1 uM by SPA. The class given is cell-based. The procedure, abridged:
(§2)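 SPA on whole human CCR4-expressing B300-19 cells (2×10^5/well) with 25 pM [125I]CCL22 and WGA SPA beads, test compound, in 50 mM Hepes pH 7.4, 5 mM MgCl2, 1 mM CaCl2, 0.1% BSA; 2 h, 25 °C. Nonspecific binding defined with 10 nM unlabeled CCL22. Duplicate, four concentrations, usually two determinations averaged. IC50 by non-linear curve fitting.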
(In general: Displacement assays read how much labelled ligand stays bound in the presence of the test substance.)

The target of assay [3] is T2, C-C chemokine receptor type 4 (Mus musculus) (UniProt P51680).
T2 sequence (whole entry): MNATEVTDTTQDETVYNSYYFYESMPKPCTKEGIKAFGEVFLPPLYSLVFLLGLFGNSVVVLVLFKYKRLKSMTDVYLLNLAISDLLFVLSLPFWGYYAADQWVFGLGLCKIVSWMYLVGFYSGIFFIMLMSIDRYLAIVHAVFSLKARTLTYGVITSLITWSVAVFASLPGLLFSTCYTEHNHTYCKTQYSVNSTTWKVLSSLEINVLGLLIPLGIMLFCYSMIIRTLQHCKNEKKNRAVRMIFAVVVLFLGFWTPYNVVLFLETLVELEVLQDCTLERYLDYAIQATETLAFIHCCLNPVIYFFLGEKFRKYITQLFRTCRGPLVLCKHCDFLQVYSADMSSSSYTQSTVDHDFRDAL
In words: Antagonist activity at mouse CCR4 receptor expressed in mouse B300-19 cells assessed as CCL22-induced chemotaxis by bioluminescent assay. In kind it is functional, cell-based. The procedure, abridged:
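Chemotaxis of B300-19 stable transformants carrying mouse CCR4 cDNA, suspended at 5×10^6 cells/mL in RPMI 1640 plus 0.1% BSA with test compound; 1 nM mouse CCL22 in lower wells, 5-µm pore filters, 3 h at 37 °C, 5% CO2. Migrated cells counted by ATP bioluminescence. Triplicate at four concentrations. IC50 from non-linear curve fit.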

In assay [4] the target is T3, C-C chemokine receptor type 4 (Homo sapiens, UniProt P51679).
T3 sequence (P51679 whole entry): T1 sequence (whole entry)
In words: Displacement of [125I]CCl22 from human CCR4 receptor expressed in mouse B300-19 cells by SPA. In kind it is cell-based. The procedure, abridged: as §2

The target of assay [5] is T3, C-C chemokine receptor type 4. In words: Antagonist activity at human CCR4 receptor expressed in mouse B300-19 cells by [35S]GTPgammaS binding assay. The class given is functional, cell-based. The method in brief: as §1
Assay [6] has as its target T1, C-C chemokine receptor type 4 (Homo sapiens). Description: Antagonist activity at human CCR4 receptor expressed in mouse B300-19 cells assessed as CCL22-induced chemotaxis by bioluminescent assay. In kind it is functional, cell-based. The method in brief: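 Stably transfected B300-19 cells (human CCR4 cDNA, G418 selection) at 5×10^6 cells/mL in RPMI 1640 with 0.1% BSA, pretreated with test compound; placed over 3 nM human CCL22 in 5-µm-pore polycarbonate filter chambers, 3 h, 37 °C, 5% CO2. Migrated cells quantified by ATP bioluminescence. Controls without compound or without CCL22. Triplicate, four concentrations. IC50 by non-linear curve fitting.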

For assay [7] the target is unchanged. Description: Antagonist activity at human CCR4 receptor expressed in mouse B300-19 cells assessed as CCL22-induced chemotaxis at 1 uM by bioluminescent assay. The class given is functional, cell-based.

The inhibition is the relative decrease from the control value, in per cent. Take `COc1cc2nc(N3CCCCC3)nc(NC3CCCCCC3)c2cc1OC`: the inhibition in assay [1] is 7%; in assay [2], 11%.
As for `COc1cc2nc(NCCN3CCCCC3)nc(NC3CCCCCC3)c2cc1OC`, the values for the inhibition in assay [1] and in assay [2] were 1% and 18%, respectively.
For `COc1cc2nc(N3CCC(O)CC3)nc(NC3CCCCCC3)c2cc1OC`, the figures for the inhibition in assay [1] and in assay [2] were less than 0% and 3%, respectively.
Regarding `COc1cc2nc(N3CCOCC3)nc(NC3CCCCCC3)c2cc1OC`, the inhibition was less than 0% in assay [1] and 8% in assay [2].
By IC50 is commonly meant the concentration at which inhibition is half-maximal. A lower IC50 goes with inhibition by little substance. On to `COc1cc2nc(N3CCC(N4CCCCC4)CC3)nc(NC3CCCCCC3)c2cc1OC`, for which the Activity is 0.039 µM in assay [3] and 0.14 µM in assay [6]. The IC50 came out at 73 nM in assay [4] and 18 nM in assay [5]. For the same compound, the inhibition in assay [1] is 92%; in assay [2], 100%.
For the compound `COc1cc2nc(N3CCC(N4CCCC4)CC3)nc(N(C)C)c2cc1OC`, the inhibition in assay [1] and in assay [2] was less than 0% throughout.
As for `COc1cc2nc(N3CCC(Cc4ccccc4)CC3)nc(NC3CCCCCC3)c2cc1OC`, the inhibition in assay [1] is 1%; in assay [2], less than 0%.
`COc1cc2nc(N3CCN(C(C)C)CC3)nc(NC3CCCCCC3)c2cc1OC`: the IC50 in assay [4] is 660 nM; in assay [5], 220 nM. Moreover, the inhibition in assay [1] and in assay [2] was 68% throughout.
As to `COc1cc2nc(N3CCC(N4CCCC4)CC3)nc(NC3CCCCNC3=O)c2cc1OC` (centres undefined), the inhibition in assay [1] and in assay [2] was 16% each time.
For the compound `COc1cc2nc(NCCc3ccccc3)nc(NC3CCCCCC3)c2cc1OC`, the results for the inhibition in assay [1] and in assay [2] were 16% and less than 0%, respectively.
The corresponding values for `COc1cc2nc(NCCCN3CCCC3)nc(NC3CCCCCC3)c2cc1OC` are 35% and 16%.
`COc1cc2nc(N3CCN(c4ccccc4)CC3)nc(NC3CCCCCC3)c2cc1OC`: the inhibition in assay [1] and in assay [2] was 7% in each case.
For the compound `CCOC(=O)N1CCC(Nc2nc(N3CCC(N4CCCC4)CC3)nc3cc(OC)c(OC)cc23)CC1`, the inhibition came to 10% in assay [1] and 6% in assay [2].
The corresponding values for `COc1cc2nc(N3CCC(N4CCCC4)CC3)nc(NC3CCC(C(C)(C)C)CC3)c2cc1OC` (centres undefined) are 11% and less than 0%.
As to `COc1cc2nc(NCCCN3CCCC3=O)nc(NC3CCCCCC3)c2cc1OC`, the inhibition in assay [1] and in assay [2] was 8% in each case.
Regarding `COc1cc2nc(N3CCN(C4CCCCC4)CC3)nc(NC3CCCCCC3)c2cc1OC`, the Activity in assay [3] was found to be 0.21 µM; in assay [6], 0.23 µM. Also, the inhibition in assay [1] stood at 10%; in assay [2], 0%. This compound also had an IC50 in assay [5] of 55 nM.
Regarding `COc1cc2nc(N3CCC(N4CCCC4)CC3)nc(NCCc3ccccc3)c2cc1OC`, the results for the inhibition in assay [1] and in assay [2] were 7% and 4%, respectively.
The matching figures for `COc1cc2nc(N3CCC(N4CCCC4)CC3)nc(NC3CCCC3)c2cc1OC`: 18% and 17%.
Consider `COc1cc2nc(N3CCC(N4CCCC4)CC3)nc(NCc3ccccc3)c2cc1OC`, for which the inhibition in assay [1] was 10%; in assay [2] it was less than 0%.
With `COc1ccc2c(NC3CCCCCC3)nc(N3CCC(N4CCCC4)CC3)nc2c1`, the values for the Activity in assay [3] and in assay [6] were 0.22 µM and 0.12 µM, respectively. For the same compound, the inhibition in assay [1] stood at 10%. In addition, the IC50 in assay [5] turned out to be 13 nM.
On to `COc1cc2nc(NCc3ccccc3)nc(NC3CCCCCC3)c2cc1OC`, for which the figures for the inhibition in assay [1] and in assay [2] were 13% and less than 0%, respectively.
The corresponding values for `COc1cc2nc(N3CCC(N4CCCC4)CC3)nc(NC3CCN(Cc4ccccc4)CC3)c2cc1OC` are 4% and less than 0%.
As for `CCNc1nc(N2CCC(N3CCCC3)CC2)nc2cc(OC)c(OC)cc12`, the inhibition in assay [1] was 3%; in assay [2] it was less than 0%.
Consider `COc1cc2nc(N3CCC(N4CCCC4)CC3)nc(N3CCOCC3)c2cc1OC`, for which the inhibition was less than 0% in assay [1] and 2% in assay [2].
The corresponding values for `COc1cc2nc(N3CCC(C)CC3)nc(NC3CCCCCC3)c2cc1OC` are 12% and 15%.
`COc1ccc2nc(N3CCC(N4CCCC4)CC3)nc(NC3CCCCCC3)c2c1`: the Activity in assay [3] was determined as 0.8 µM; in assay [6], 0.41 µM. Moreover, in assay [1], the inhibition came out at 10%. In addition, the IC50 in assay [5] came to 31 nM.
For the compound `COc1cc2nc(N3CCC(C(N)=O)CC3)nc(NC3CCCCCC3)c2cc1OC`, the inhibition in assay [1] is 17%; in assay [2], less than 0%.
On to `COc1cc2nc(NC(C)C)nc(NC3CCCCCC3)c2cc1OC`, for which the inhibition is less than 0% in assay [1] and 6% in assay [2].
Consider `COc1cc2nc(N3CCC(N4CCCC4)CC3)nc(NC3CCCCC3)c2cc1OC`, for which the IC50 in assay [4] was found to be 1900 nM; in assay [5], 480 nM. Moreover, the figures for the inhibition in assay [1] and in assay [2] were 71% and 54%, respectively.
Consider `COc1cc2nc(N3CCC(NC4CCCC4)CC3)nc(NC3CCCCCC3)c2cc1OC`, for which the inhibition in assay [1] is less than 0%; in assay [2], 4%. In assay [5], this compound yielded an IC50 of 13 nM. Further, the Activity in assay [6] amounted to 0.1 µM.
`COc1cc2nc(N3CCC(N4CCC(F)CC4)CC3)nc(NC3CCCCCC3)c2cc1OC`: the Activity in assay [3] stood at 0.6 µM; in assay [6], 0.31 µM. Moreover, the results for the inhibition in assay [1] and in assay [2] were 10% and 0%, respectively. The compound further showed an IC50 in assay [5] of 32 nM.
On to `COc1cc2nc(N3CCC(N4CCCC4)CC3)nc(NC3CCCCCCC3)c2cc1OC`, for which the IC50 was 1200 nM in assay [4] and 200 nM in assay [5]. In addition, the inhibition in assay [1] turned out to be 71%; in assay [2] it was 54%.
As for `COc1cc2nc(N(C)CCc3ccccc3)nc(NC3CCCCCC3)c2cc1OC`, the inhibition in assay [1] and in assay [2] was less than 0% throughout.
`COc1cc2nc(N3CCC(N(C)C)CC3)nc(NC3CCCCCC3)c2cc1OC`: the figures for the IC50 in assay [4] and in assay [5] were 730 nM and 260 nM, respectively. The inhibition came out at 65% in assay [1] and 77% in assay [2].
For the compound `COc1cc2nc(N3CCC(N4CCCC4)CC3)nc(N3CCCCC3)c2cc1OC`, the inhibition in assay [1] came to 8%; in assay [2] it was 19%.
Consider `COc1cc2nc(NCc3cccs3)nc(NC3CCCCCC3)c2cc1OC`, for which the results for the inhibition in assay [1] and in assay [2] were 0% and less than 0%, respectively.
Turning to `COc1cc2nc(C3CCN(C4CCCCC4)CC3)nc(NC3CCCCCC3)c2cc1OC`, the inhibition in assay [1] is 10%; in assay [7], 12%. The IC50 in assay [5] worked out at 510 nM.
`c1ccc2c(NC3CCCCCC3)nc(N3CCC(N4CCCC4)CC3)nc2c1`: the inhibition in assay [1] was determined as 10%. In assay [5], this compound came in with an IC50 of 200 nM. In assay [6], the Activity was found to be 1.4 µM.
With `COc1cc2nc(N3CCC(N(C)C4CCCC4)CC3)nc(NC3CCCCCC3)c2cc1OC`, the Activity was found to be 0.35 µM in assay [3] and 0.12 µM in assay [6]. The inhibition in assay [1] came to 10%; in assay [2], 0%. In assay [5], the IC50 worked out at 18 nM.
With `COc1cc2nc(N3CCN(C)CC3)nc(NC3CCCCCC3)c2cc1OC`, the inhibition in assay [1] was 13%; in assay [2], less than 0%.
